The target in data set [1] is T1, Cytochrome P450 11B1, mitochondrial (Homo sapiens, UniProt P15538).
T1 sequence (P15538 whole entry): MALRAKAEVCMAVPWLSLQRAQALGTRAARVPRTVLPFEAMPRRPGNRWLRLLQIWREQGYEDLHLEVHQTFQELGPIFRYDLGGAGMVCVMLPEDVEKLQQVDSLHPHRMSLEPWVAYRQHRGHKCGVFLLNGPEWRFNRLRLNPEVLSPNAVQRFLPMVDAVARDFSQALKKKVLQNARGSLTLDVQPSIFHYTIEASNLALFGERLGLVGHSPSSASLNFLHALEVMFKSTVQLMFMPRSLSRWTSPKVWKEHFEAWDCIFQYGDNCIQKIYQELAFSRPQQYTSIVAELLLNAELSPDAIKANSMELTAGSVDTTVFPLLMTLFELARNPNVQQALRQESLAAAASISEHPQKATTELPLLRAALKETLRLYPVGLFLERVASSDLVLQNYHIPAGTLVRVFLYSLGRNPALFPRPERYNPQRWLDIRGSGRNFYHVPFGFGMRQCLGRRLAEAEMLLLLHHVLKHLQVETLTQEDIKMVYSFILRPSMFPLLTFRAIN
In words: Inhibition of human CYP11B1 expressed in V79 MZh cells using [1,2-3H]-11-deoxycorticosterone as substrate for 6 hrs by HPTLC analysis. In kind it is cell-based, V79MZh. The essentials: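 Hamster fibroblast V79 MZh cells stably expressing human CYP11B1, grown to confluence in 6-well plates. Radiolabelled deoxycorticosterone at 100 nM, test inhibitor across a concentration range, 6 h incubation. Supernatant extracted with chloroform and centrifuged. Steroids redissolved in chloroform and separated by HPTLC. IC50 is the mean of at least three experiments, relative SD below 25%.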

The target in data set [2] is T2, Cytochrome P450 11B2, mitochondrial (Homo sapiens, UniProt P19099).
T2 sequence (P19099 whole entry): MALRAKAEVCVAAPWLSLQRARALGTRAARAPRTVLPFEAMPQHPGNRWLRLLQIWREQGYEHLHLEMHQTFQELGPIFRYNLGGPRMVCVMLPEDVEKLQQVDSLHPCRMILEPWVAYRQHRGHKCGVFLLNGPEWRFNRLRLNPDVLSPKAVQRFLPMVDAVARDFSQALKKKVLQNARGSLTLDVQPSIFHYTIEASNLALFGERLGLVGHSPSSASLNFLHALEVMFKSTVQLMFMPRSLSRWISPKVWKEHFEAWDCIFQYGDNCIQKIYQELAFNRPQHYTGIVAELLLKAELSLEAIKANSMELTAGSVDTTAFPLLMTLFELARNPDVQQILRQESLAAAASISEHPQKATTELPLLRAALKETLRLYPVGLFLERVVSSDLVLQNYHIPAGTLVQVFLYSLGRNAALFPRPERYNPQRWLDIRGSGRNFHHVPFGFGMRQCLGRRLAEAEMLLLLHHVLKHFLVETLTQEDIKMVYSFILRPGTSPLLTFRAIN
In words: Inhibition of human CYP11B2 expressed in V79 MZh cells using [1,2-3H]-11-deoxycorticosterone as substrate for 30 mins by HPTLC analysis. It is filed as cell-based, V79MZh. The method, boiled down: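 Confluent V79 MZh hamster fibroblasts expressing human CYP11B2, in 6-well plates. Reaction started with [1,2-3H]-11-deoxycorticosterone (100 nM) plus inhibitor at several concentrations and run 30 min. Chloroform extraction of supernatant, then HPTLC of steroids. Mean of ≥3 experiments, relative SD <25%.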

The species named for a further data set is Homo sapiens. In words: Selectivity index, ratio of IC50 for human CYP11B2 to IC50 for human CYP11B1. The essentials:
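Calculated as IC50(CYP11B2)/IC50(CYP11B1). Both IC50s come from V79 MZh hamster fibroblasts expressing the human enzyme, with 100 nM radiolabelled deoxycorticosterone: 6 h for 11B1 and 30 min for 11B2. Readout by HPTLC.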

The nature of data set [3]: Cytotoxicity against HEK293 cells assessed as cell viability upto 100 times IC50 concentration for 3 hrs by MTT assay. It is filed as cell-based. Particulars: human, read-out: Activity. The essentials:
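HEK293 cells in DMEM with 10% FCS, exposed to 0.1 and 1 μM compound for 3 h at 37 °C, 5% CO2, humidified. Then MTT (5 mg/mL stock in PBS) added for a further 3 h. Stopped and lysed with 10% SDS in 0.01 N HCl. Viability from MTT reduction, expressed as % of control.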
(In general: Tetrazolium dyes change colour on reduction, which living cells bring about.)

Another data set deals with T3, Aromatase (Homo sapiens, UniProt P11511).
T3 sequence (P11511 whole entry): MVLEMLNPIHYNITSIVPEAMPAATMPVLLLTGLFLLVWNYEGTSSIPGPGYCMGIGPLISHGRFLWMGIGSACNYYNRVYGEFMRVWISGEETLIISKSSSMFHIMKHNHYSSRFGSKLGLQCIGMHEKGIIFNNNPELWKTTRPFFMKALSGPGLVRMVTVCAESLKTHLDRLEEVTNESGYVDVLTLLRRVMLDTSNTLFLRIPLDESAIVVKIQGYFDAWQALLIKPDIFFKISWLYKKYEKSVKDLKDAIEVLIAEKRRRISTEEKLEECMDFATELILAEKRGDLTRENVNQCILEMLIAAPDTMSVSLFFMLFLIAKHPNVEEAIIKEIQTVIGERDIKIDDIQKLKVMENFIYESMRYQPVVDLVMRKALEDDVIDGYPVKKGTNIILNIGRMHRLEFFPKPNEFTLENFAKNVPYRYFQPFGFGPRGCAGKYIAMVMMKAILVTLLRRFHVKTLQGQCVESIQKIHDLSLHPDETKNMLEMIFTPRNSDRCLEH
In words: Inhibition of human placental CYP19 using [1beta-3H]-androstenedione as substrate for 3 hrs measured as formation of [3]H2O in presence of NADPH. The method, boiled down:
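Microsomes from fresh human term placenta. [1β-3H]androstenedione 500 nM, NADPH, glucose 6-phosphate and dehydrogenase plus inhibitor in 0.05 M phosphate pH 7.4, preincubated 5 min at 30 °C. Started with microsomal protein and run 3 h. Ethyl acetate stop, HgCl2, dextran-coated charcoal to remove steroids. 3H2O released measured. Mean of ≥3 experiments, RSD <25%.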

Data set [4] deals with T4, Steroid 17-alpha-hydroxylase/17,20 lyase (Homo sapiens, UniProt P05093).
T4 sequence (P05093 whole entry): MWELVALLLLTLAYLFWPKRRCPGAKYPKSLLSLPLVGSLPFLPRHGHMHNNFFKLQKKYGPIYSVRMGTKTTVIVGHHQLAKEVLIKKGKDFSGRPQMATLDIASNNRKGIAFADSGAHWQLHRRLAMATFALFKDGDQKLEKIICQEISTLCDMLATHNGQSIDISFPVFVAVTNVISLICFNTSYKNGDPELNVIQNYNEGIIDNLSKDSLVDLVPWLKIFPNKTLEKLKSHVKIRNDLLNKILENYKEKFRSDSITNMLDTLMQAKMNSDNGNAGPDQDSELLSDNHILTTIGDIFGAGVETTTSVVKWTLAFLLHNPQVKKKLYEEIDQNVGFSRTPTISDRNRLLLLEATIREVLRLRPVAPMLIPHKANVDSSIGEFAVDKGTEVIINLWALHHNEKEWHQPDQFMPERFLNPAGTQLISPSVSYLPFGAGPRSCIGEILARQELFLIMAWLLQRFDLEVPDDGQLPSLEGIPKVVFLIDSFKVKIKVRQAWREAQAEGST
In words: Inhibition of human CYP17 expressed in Escherichia coli co-transfected with rat NADPH-P450 reductase using progesterone as substrate for 30 mins measured as formation of 17alpha-hydroxyprogesterone and 16alpha-hydroxyprogesterone in presence of NADPH. The essentials: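 Membrane pellet from E. coli co-expressing human CYP17 and rat NADPH-P450 reductase (lysozyme, sonication, 4 °C). Progesterone 25 μM with NADPH-generating system (NADP+, glucose 6-phosphate, G6P dehydrogenase) and inhibitor, preincubated 5 min at 37 °C. Membranes added, 30 min at 37 °C. Acid quench, ethyl acetate extraction. Readout: 17α- and 16α-hydroxyprogesterone formed. Mean of ≥3 runs.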

The IC50 is the midpoint of a concentration-inhibition curve.

Turning to `O=c1cc(Cc2cccnc2)oc2cc(F)ccc12`, the IC50 in data set [1] and in data set [2] was greater than 10 µM throughout.

With `O=c1cc(Cn2ccnc2)oc2cc(F)ccc12`, the IC50 in data set [1] was 0.327 µM; in data set [2], 0.62 µM. In the data set listed under Homo sapiens, the Ratio IC50 turned out to be 1.9.

For `O=c1cc(Cc2ccncc2)oc2ccccc12`, the IC50 in data set [1] amounted to 0.222 µM; in data set [2], 1.24 µM. Further, the Ratio IC50 in the data set filed under Homo sapiens came to 5.6.

On to `O=c1c(Cc2ccncc2)coc2cc(F)ccc12`, for which the IC50 in data set [1] came to 0.0581 µM; in data set [2], 0.317 µM; on Aromatase it was 5 µM; in data set [4] it was 6.6 µM. Besides, the viability at 3 h in data set [3] worked out at 95%. Also, the Ratio IC50 in the data set listed under Homo sapiens was found to be 5.3.

With `O=c1c(Cc2ccncc2)coc2ccccc12`, the half-maximal inhibitory concentration (IC50) was determined as 0.0882 µM in data set [1], 0.954 µM in data set [2], 6.1 µM on Aromatase and 4.8 µM in data set [4]. The Ratio IC50 in the data set filed under Homo sapiens is 10.8.

Take `O=c1c(Cn2ccnc2)coc2cc(F)ccc12`: the IC50 came to 0.0869 µM in data set [1] and 0.214 µM in data set [2]. Further, in the data set filed under Homo sapiens, the Ratio IC50 is 2.5.

As to `COc1ccc2c(=O)c(Cc3ccncc3)coc2c1`, the IC50 in data set [1] worked out at 0.612 µM; in data set [2] it was 3.27 µM. For the same compound, the Ratio IC50 in the data set listed under Homo sapiens is 5.

On to `O=c1cc(Cc2ccncc2)oc2cc(F)ccc12`, for which the IC50 in data set [1] was 0.0827 µM; in data set [2] it was 0.643 µM; on Aromatase, greater than 10 µM; in data set [4], greater than 10 µM. In the data set listed under Homo sapiens, the Ratio IC50 is 7.8.

For the compound `COc1ccc2c(=O)cc(Cc3ccncc3)oc2c1`, the figures for the IC50 in data set [1] and in data set [2] were 3.6 µM and greater than 5 µM, respectively.

Take `O=c1c(Cc2cccnc2)coc2cc(F)ccc12`: the IC50 in data set [1] and in data set [2] was greater than 10 µM throughout.

With `COc1ccc2c(=O)c(Cn3ccnc3)coc2c1`, the IC50 in data set [1] was found to be 0.372 µM; in data set [2] it was 0.768 µM. Further, the Ratio IC50 in the data set listed under Homo sapiens was 2.1.

Take `O=c1cc(Cn2ccnc2)oc2ccccc12`: the IC50 in data set [1] turned out to be 0.253 µM; in data set [2], 0.499 µM. Also, the Ratio IC50 in the data set filed under Homo sapiens stood at 2.

Consider `COc1ccc2c(=O)c(Cc3cccnc3)coc2c1`, for which the IC50 in data set [1] and in data set [2] was greater than 10 µM each time.

Regarding `COc1ccc2c(=O)cc(Cn3ccnc3)oc2c1`, the IC50 in data set [1] amounted to 1.6 µM; in data set [2], 2.27 µM. Also, the Ratio IC50 in the data set filed under Homo sapiens was 1.4.

Consider `COc1ccc2c(=O)c(Cc3c[nH]cn3)coc2c1`, for which the IC50 in data set [1] is 0.109 µM; in data set [2], 1.07 µM; at Aromatase, 7.9 µM; in data set [4], greater than 10 µM. Moreover, the Ratio IC50 in the data set listed under Homo sapiens came to 9.8.

For `COc1ccc2c(=O)cc(Cc3cccnc3)oc2c1`, the IC50 in data set [1] and in data set [2] was greater than 10 µM throughout.

Consider `O=c1c(Cn2ccnc2)coc2ccccc12`, for which the IC50 worked out at 0.18 µM in data set [1] and 0.521 µM in data set [2]. Further, the Ratio IC50 in the data set listed under Homo sapiens was found to be 2.9.

As for `O=c1c(Cc2c[nH]cn2)coc2ccccc12`, the IC50 in data set [1] amounted to 0.0295 µM; in data set [2], 0.121 µM. Also, in data set [3], the viability at 3 h was 95%. In addition, the Ratio IC50 in the data set listed under Homo sapiens is 4.1.

As for `O=c1c(Cc2cccnc2)coc2ccccc12`, the IC50 in data set [1] and in data set [2] was greater than 10 µM in each case.

For `O=c1cc(Cc2cccnc2)oc2ccccc12`, the IC50 in data set [1] and in data set [2] was greater than 10 µM each time.

In the case of `O=c1c(Cc2c[nH]cn2)coc2cc(F)ccc12`, the IC50 in data set [1] is 0.0097 µM; in data set [2], 0.0949 µM; on Aromatase, 3.1 µM; in data set [4], greater than 10 µM. Further, the viability at 3 h in data set [3] is 95%. The Ratio IC50 in the data set filed under Homo sapiens turned out to be 9.8.

These data come from ChEMBL document CHEMBL3792376, “Exploiting the Chromone Scaffold for the Development of Inhibitors of Corticosteroid Biosynthesis” (J Med Chem, 2016).
